20 molecules from PubChem BioAssay can be followed below.

Active and inactive are the calls of the source.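 How the source made its calls, unless noted: active means viability at or below 30% in both replicate assays; inconclusive means viability at or below 30% in just one of the two assays; inactive means the rest.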

Test [1] in a line: HUVEC growth inhibition – cell-based, human, primary screen (AID 575).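 Further: 100% = median of untreated cell wells with 0.1% DMSO on each plate.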 Conditions: HUVEC proliferation, CellTiter-Glo luminescence, 72 h; at 10 µM; stronger effect = lower value. In short, it runs like this:
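system = HUVEC primary cells | amount = 1250 cells/well | buffer or medium = supplemented EBM, 2% fetal bovine serum | dosing = single-point 10 µM, DMSO 0.1% final | times = 72 h compound incubation | detection = CTG luminescence | read-out = % viability relative to median vehicle-well signal on each plate | control set = vehicle and MePR control wells | format = collagen-coated 384-well format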
(In general: ATP-based viability assays read luminescence as a measure of living cells.)

A short description of test [2]: H69AR cell proliferation blockers – human, duplicate replicates, primary screen (AID 580;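 active means viability at or under a set limit in both replicates, limit being median viability minus 3 SD, cut at about 48% in these data, passing the limit was not always enough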;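 further: 100% = mean luminescence of untreated wells and 0% = no signal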). Conditions: H69AR lung tumor cells viability, ATP luminescence, 72 h; at 10 µM; stronger effect = lower value.
The nature of test [3]: MRP1 drug-resistance reversers in H69AR cells – cell-based, doxorubicin co-treatment, pilot screen (AID 601;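 active means viability loss from added drug above about 55%, and viability with drug at most 40%, in both replicates, limit read from the data, passing the limit was not always enough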). Conditions: CellTiter-Glo, 72 h, at 10 µM; for differential viability (reversal): stronger effect = higher value.
The nature of test [4]: yeast transport mutant growth inhibition pilot in 384-well plates, post-Golgi transport modulator project (AID 636; in the data active means inhibition above about 31%). The conditions noted are these: absorbance 615 nm, about 18 h, stronger effect = higher value.
Test [5] can be described thus: growth suppression of yeast trafficking mutant, preliminary HTS, modulators of trafficking downstream of Golgi apparatus project, 1536-format plate, OD 615 nm (AID 637; in the data active means inhibition above about 30%). Conditions: yeast transport mutant growth, absorbance 615 nm, 18 h; stronger effect = higher value.
Where [6] appears, read: H69AR cells + 2 uM doxorubicin, measured here: viability with 2 uM doxorubicin, stronger effect = lower value.
The mark [7] stands for this setting: H69AR cells, compound alone cytotoxicity.

As for `Cc1ccc(CSc2nc3c(c(=O)[nH]2)C(c2ccncc2)C2=C(CCCC2=O)N3)cc1` (stereo not given), the viability is 72.5% (inactive) in test [1], 97.9% (inactive) in test [2], 91.1% in test [3] (setting [6]) and 97.9% in test [3] (setting [7]). Further, the differential viability (reversal) in test [3] (H69AR cells + 2 uM doxorubicin) was 6.75% (inactive). Besides, the inhibition in test [4] was -3.03% (inactive); in test [5], 2.22% (inactive).
Turning to `Cc1cc(/N=C/N(C)C)on1`, the viability in test [1] was 82.4% (inactive); in test [2] it was 93.7% (inactive); in test [3] (setting [6]), 81.7%; in test [3] (setting [7]), 93.7%. Moreover, the differential viability (reversal) in test [3] (H69AR cells + 2 uM doxorubicin) is 12% (inactive). Moreover, the inhibition in test [4] is -4.94% (inactive); in test [5], 2.06% (inactive).
On to `CC1CC(C)CN(CCCNC(=O)c2ccc3c(c2)NC(=O)C(N2CCCCC2)S3)C1` (stereo not given), for which the viability in test [1] was 88.6% (inactive); in test [2], 87.8% (inactive); in test [3] (setting [6]) it was 82.8%; in test [3] (setting [7]), 87.8%. In addition, the differential viability (reversal) in test [3] (H69AR cells + 2 uM doxorubicin) is 4.94% (inactive). Further, the values for the inhibition in test [4] and in test [5] were 2.4% (inactive) and -7.14% (inactive), respectively.
Regarding `CCOC(=O)CSC1=Nc2ccccc2C2=NC(CC(=O)NCc3cccs3)C(=O)N12` (stereo not given), the viability in test [1] is 81.9% (inactive); in test [2], 91.7% (inactive); in test [3] (setting [6]) it was 86%; in test [3] (setting [7]), 91.7%. In addition, in test [3] (H69AR cells + 2 uM doxorubicin), the differential viability (reversal) is 5.7% (inactive). Moreover, the inhibition in test [4] was -6.75% (inactive); in test [5] it was -5.56% (inactive).
Regarding `COc1ccc(S(=O)(=O)N2CCN(Cc3ccc(Cl)cc3)CC2)cc1`, the viability is 90.7% (inactive) in test [1], 97% (inactive) in test [2], 90.3% in test [3] (setting [6]) and 97% in test [3] (setting [7]). For the same molecule, the differential viability (reversal) in test [3] (H69AR cells + 2 uM doxorubicin) was 6.67% (inactive). Further, the inhibition in test [4] is -0.4% (inactive); in test [5] it was -3.81% (inactive).
With `Nc1nc(Nc2cccc3ccccc23)nc(C2CCCC2=O)n1` (stereo not given), the viability is 89.7% (inactive) in test [1], 18% (active) in test [2], 17.5% in test [3] (setting [6]) and 18% in test [3] (setting [7]). Further, the differential viability (reversal) in test [3] (H69AR cells + 2 uM doxorubicin) is 0.545% (inactive). Besides, the inhibition in test [4] is -4.46% (inactive); in test [5], 3.45% (inactive).
In the case of `CC(CN1CCCCC1)OC(=O)c1ccc(Cl)cc1Cl` (stereo not given), the viability in test [1] was 96.7% (inactive); in test [2], 92.9% (inactive); in test [3] (setting [6]), 85.9%; in test [3] (setting [7]), 92.9%. In addition, the differential viability (reversal) in test [3] (H69AR cells + 2 uM doxorubicin) was 7.05% (inactive). Further, the inhibition in test [4] was 0.53% (inactive); in test [5], -3.65% (inactive).
As for `Cc1cc(/C=c2/sc3nc4ccccc4n3c2=O)c(C)n1-c1ccccn1`, the viability in test [1] was 77.6% (inactive); in test [2], 63% (inactive); in test [3] (setting [6]), 65.2%; in test [3] (setting [7]), 63%. In test [3] (H69AR cells + 2 uM doxorubicin), the differential viability (reversal) was -2.23% (inactive). In addition, the results for the inhibition in test [4] and in test [5] were 2.4% (inactive) and -0.48% (inactive), respectively.
Turning to `COC(=O)CSC1=C(C#N)C(c2ccccc2)CC(=O)N1` (stereo not given), the viability in test [1] is 71.7% (inactive); in test [2], 23.4% (active); in test [3] (setting [6]), 71.7%; in test [3] (setting [7]), 23.4%. Besides, the differential viability (reversal) in test [3] (H69AR cells + 2 uM doxorubicin) was -48.4% (inactive). In addition, the inhibition in test [4] was -6% (inactive); in test [5], 6.19% (inactive).
As to `COc1cc2c(cc1OC)CN(Cc1nc3ccsc3c(=O)[nH]1)CC2`, the viability in test [1] is 99.5% (inactive); in test [2], 92.2% (inactive); in test [3] (setting [6]), 84.6%; in test [3] (setting [7]), 92.2%. Besides, the differential viability (reversal) in test [3] (H69AR cells + 2 uM doxorubicin) was 7.59% (inactive). The inhibition in test [4] is -2.73% (inactive); in test [5], 3.17% (inactive).
Consider `COc1ccc(CN2C(=O)c3ccccc3C2C(=O)NC2CCCC2)c(OC)c1` (stereo not given), for which the viability in test [1] is 104% (inactive); in test [2], 86.2% (inactive); in test [3] (setting [6]), 84.9%; in test [3] (setting [7]), 86.2%. The differential viability (reversal) in test [3] (H69AR cells + 2 uM doxorubicin) is 1.22% (inactive). In addition, the inhibition is 0.53% (inactive) in test [4] and -4.6% (inactive) in test [5].
As to `CCOc1ccccc1Nc1nc2ccccc2[nH]1`, the viability was 92.7% (inactive) in test [1], 94.2% (inactive) in test [2], 92.3% in test [3] (setting [6]) and 94.2% in test [3] (setting [7]). Moreover, in test [3] (H69AR cells + 2 uM doxorubicin), the differential viability (reversal) is 1.97% (inactive). Further, the inhibition in test [4] is 0.91% (inactive); in test [5], -6.03% (inactive).
As for `CCSc1nc(-c2ccc(OC)cc2)ccc1C#N`, the viability was 65.8% (inactive) in test [1], 66.5% (inactive) in test [2], 86.3% in test [3] (setting [6]) and 66.5% in test [3] (setting [7]). Further, the differential viability (reversal) in test [3] (H69AR cells + 2 uM doxorubicin) is -19.8% (inactive). The inhibition in test [4] is -1.69% (inactive); in test [5], -1.27% (inactive).
Regarding `COc1ccccc1CN(Cc1nc2ccccc2c(=O)[nH]1)C(=O)Nc1ccccc1`, the viability in test [1] is 89.4% (inactive); in test [2], 86.6% (inactive); in test [3] (setting [6]), 89.9%; in test [3] (setting [7]) it was 86.6%. Also, the differential viability (reversal) in test [3] (H69AR cells + 2 uM doxorubicin) was -3.29% (inactive). In addition, the inhibition in test [4] is -4.61% (inactive); in test [5] it was -4.13% (inactive).
For `O=C(c1ccc(CNS(=O)(=O)c2cccc(C(F)(F)F)c2)cc1)N1CCOCC1`, the viability was 102% (inactive) in test [1], 92.9% (inactive) in test [2], 80.9% in test [3] (setting [6]) and 92.9% in test [3] (setting [7]). Besides, the differential viability (reversal) in test [3] (H69AR cells + 2 uM doxorubicin) was 12% (inactive). In addition, the results for the inhibition in test [4] and in test [5] were -8.67% (inactive) and 1.43% (inactive), respectively.
`COc1ccc(OC)c(CNC(=O)CCN2C(=O)COc3ccccc32)c1`: the viability in test [1] is 90.1% (inactive); in test [2] it was 91.8% (inactive); in test [3] (setting [6]), 88.5%; in test [3] (setting [7]), 91.8%. In test [3] (H69AR cells + 2 uM doxorubicin), the differential viability (reversal) was 3.34% (inactive). For the same molecule, the inhibition is -1.32% (inactive) in test [4] and -2.06% (inactive) in test [5].
As for `CC1CCCCN1CCNS(=O)(=O)c1ccc2c(c1)oc(=O)n2C` (stereo not given), the viability is 87% (inactive) in test [1], 108% (inactive) in test [2], 99.9% in test [3] (setting [6]) and 108% in test [3] (setting [7]). Also, in test [3] (H69AR cells + 2 uM doxorubicin), the differential viability (reversal) is 7.79% (inactive). Further, the figures for the inhibition in test [4] and in test [5] were -6.13% (inactive) and -1.11% (inactive), respectively.
Consider `CCOC(=O)c1ccc(NC(=O)N2CCN(CCc3ccccc3)CC2)cc1`, for which the viability was 91.7% (inactive) in test [1], 101% (inactive) in test [2], 90.4% in test [3] (setting [6]) and 101% in test [3] (setting [7]). The differential viability (reversal) in test [3] (H69AR cells + 2 uM doxorubicin) is 10.2% (inactive). Also, the figures for the inhibition in test [4] and in test [5] were -2.11% (inactive) and -0.32% (inactive), respectively.
As to `COc1ccc(S(=O)(=O)NC(CC(=O)NCc2ccco2)c2ccco2)cc1` (stereo not given), the viability is 99.7% (inactive) in test [1], 103% (inactive) in test [2], 81.3% in test [3] (setting [6]) and 103% in test [3] (setting [7]). The differential viability (reversal) in test [3] (H69AR cells + 2 uM doxorubicin) was 22.1% (inactive). For the same molecule, the inhibition is -2.08% (inactive) in test [4] and 4.29% (inactive) in test [5].
With `Cc1ccc2[nH]c(=O)c(CN(CCc3ccccc3)Cc3nnnn3CC3CCCO3)cc2c1` (stereo not given), the viability in test [1] is 77.1% (inactive); in test [2] it was 78.5% (inactive); in test [3] (setting [6]), 78.3%; in test [3] (setting [7]), 78.5%. The differential viability (reversal) in test [3] (H69AR cells + 2 uM doxorubicin) is 0.205% (inactive). The inhibition in test [4] was 1.45% (inactive); in test [5], -5.87% (inactive).

By viability is commonly meant a read-out of living cells in per cent, often relative to untreated cells. In general, inhibition refers to the relative decrease from the control value, in per cent.
